Assays:
Rattus norvegicus [1] = species: Rattus norvegicus; assay: Evaluated for the amine formed (during conversion of N-cycloalkylsulfamates to cycloalkylamines) in 10 mL incubation in cyclamate-fed rats; assay type: functional
In short: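 Rats drank 1% sodium cyclamate for at least 6 weeks; only cyclamate converters were used. Fresh feces (~5 g) were suspended in prereduced anaerobic minimal medium (pH 7 ± 0.2), and the washed bacterial pellet was resuspended. 1.0 mL suspension plus 9 mL medium and 100 mg sulfamate ran 22–24 h at 44–45 °C with CO2 bubbling. Amine was converted to phenylurea with phenyl isocyanate and quantified by HPLC-UV 240 nm against an external standard. Reported as µg per 10 mL.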

Rattus norvegicus [2] = species: Rattus norvegicus; assay: Evaluated for the amine formed (during conversion of N-cycloalkylsulfamates to cycloalkylamines) in 10 mL incubation in Control rats; assay type: functional
In short: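 Fresh feces (~5 g) from control rats were suspended in prereduced anaerobic minimal medium (pH 7 ± 0.2), spun at low then high speed, and the pellet resuspended. 1.0 mL suspension plus 9 mL medium and 100 mg sulfamate ran 22–24 h at 44–45 °C with CO2 bubbling. Amine was extracted at pH 10 into CH2Cl2, derivatized with phenyl isocyanate, and read by HPLC-UV 240 nm against an external standard. Reported as total µg per 10 mL.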

| Compound | Amine formed (Rattus norvegicus [1]) | Amine formed (Rattus norvegicus [2]) |
| --- | --- | --- |
| CC1CCCCC1NS(=O)(=O)[O-].[Na+] (cis isomer) | 457 µg | 402 µg |
| CCC1CCCCC1NS(=O)(=O)[O-].[Na+] (trans isomer) | 57 µg | 0 µg |
| CC(C)C1CCCCC1NS(=O)(=O)[O-].[Na+] (trans isomer) | 0 µg | 0 µg |
| CC(C)C1CCCCC1NS(=O)(=O)[O-].[Na+] (stereo in doubt) | 37.5 µg | 27.9 µg |
| CCC1CCCCC1NS(=O)(=O)[O-].[Na+] (stereo in doubt) | 35 µg | – |
| O=S(=O)([O-])NC1CCCCC1.[Na+] [SODIUM CYCLAMATE] | 39 µg | 0 µg |
| CC1CCCCC1NS(=O)(=O)[O-].[Na+] (stereo in doubt) | 42 µg | 0 µg |

From ChEMBL document CHEMBL1122250, “Synthesis and bacterial metabolism of cis- and trans-2-alkyl analogues of sodium cyclamate” (1983)
